The source made the active and inactive calls. The calls are words filed in the database; no cut-off is given here.
Columns and labels:
[1] = tested on: BV-2; assay: Antiinflammatory activity against LPS-induced mouse BV-2 cells assessed as decrease in iba-1 protein expression at 20 uM after 24 hrs by DAPI staining based confocal laser microscopic method; assay type: functional, cell-based
In short: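 Cells on glass slides with compound at 20 μM final for 24 h: C6 with LPS 10 μg/mL stained for GFAP, BV2 with LPS 1 μg/mL stained for Iba-1. Fixed in 4% paraformaldehyde, blocked in 1% BSA/0.3% Triton X-100, primary antibody 1:100 overnight at 4 °C, secondary 1:200, DAPI mount, confocal imaging. Intensity given as % of LPS group, n = 3.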

[2] = tested on: Mus musculus; assay: Antiinflammatory activity against LPS-induced hippocampal neuroinflammatory Kunming mouse model assessed as increase in integral neurons at 50 mg/kg, ip administered bid for 6 days by Nissl staining based microscopic method; assay type: functional, organism-based; settings: time 6.0 day
[3] = tested on: C6; assay: Inhibition of LPS-induced NO production in rat C6 cells incubated for 24 hrs by Griess reagent based assay; assay type: functional, cell-based; settings: C6, 24 h
In short: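 C6 cells at 5×10^5 cells/mL, LPS 10 μg/mL plus compound at 2.5–40 μM final for 24 h. Nitrite measured with Griess reagent at 540 nm against a NaNO2 standard; IC50 from three repeats.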

[4] = tested on: BV-2; assay: Antiinflammatory activity against LPS-induced mouse BV-2 cells assessed as decrease in INOS protein expression at 40 uM after 24 hrs by Western blot analysis relative to control; assay type: functional
In short: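 BV2 cells in DMEM with 10% FBS; LPS 1 μg/mL plus compound at 10, 20 or 40 μM final for 24 h. Lysates in RIPA with 1 mM PMSF; 30 μg protein on 8% SDS-PAGE and blotted for iNOS and COX-2, GAPDH as reference; ECL detection and densitometry; at least three independent experiments.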

[5] = biological target: T1, Prostaglandin G/H synthase 2 (Mus musculus) (UniProt Q05769); assay: Inhibition of COX2 in LPS-induced mouse BV-2 cells assessed as reduction in PGE2 production after 24 hrs by ELISA; assay type: cell-based
T1 sequence (whole entry): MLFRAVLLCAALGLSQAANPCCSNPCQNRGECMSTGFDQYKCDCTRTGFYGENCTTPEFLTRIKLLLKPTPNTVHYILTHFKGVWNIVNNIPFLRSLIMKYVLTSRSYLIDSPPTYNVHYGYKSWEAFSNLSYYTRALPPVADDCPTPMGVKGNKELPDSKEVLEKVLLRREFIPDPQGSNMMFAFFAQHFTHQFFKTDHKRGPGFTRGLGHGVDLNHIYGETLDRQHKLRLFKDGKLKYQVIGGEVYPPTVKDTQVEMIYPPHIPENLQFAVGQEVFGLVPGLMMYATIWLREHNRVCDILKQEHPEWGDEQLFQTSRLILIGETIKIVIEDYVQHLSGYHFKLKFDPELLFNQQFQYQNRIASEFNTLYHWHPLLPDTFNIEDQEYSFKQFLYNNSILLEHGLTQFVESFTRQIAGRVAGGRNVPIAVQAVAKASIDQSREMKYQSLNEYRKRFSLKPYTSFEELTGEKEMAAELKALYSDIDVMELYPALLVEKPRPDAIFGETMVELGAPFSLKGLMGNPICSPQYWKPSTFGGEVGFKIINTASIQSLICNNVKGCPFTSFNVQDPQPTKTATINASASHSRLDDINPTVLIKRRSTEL
In short: (§1)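 BV2 cells at 5×10^5 cells/mL stimulated with LPS 1 μg/mL; compound at 10, 20 or 40 μM final for 24 h, DMSO in blanks. Supernatant TNF-α and IL-10 measured by sandwich ELISA and PGE2 by competitive ELISA, OD at 450 nm; at least three independent experiments.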

[6] = Toxicity in LPS-induced hippocampal neuroinflammatory Kunming mouse model assessed as behavioral changes at 50 mg/kg, ip administered bid for 6 days […]; assay type: organism-based; settings: in vivo, 144 h, time 6 day
In short: (§2)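 Male Kunming mice (8 weeks, 20–25 g, n = 10/group) were anaesthetised with i.p. chloral hydrate, then given LPS (3 μL of 10 mg/mL) into the lateral ventricle at 0.5 μL/min; sham mice received 3 μL saline. Compound was then given i.p. at 50 mg/kg in saline with 1% methyl cellulose for six consecutive days. Behaviour and deaths were recorded, and hippocampal slices were Nissl-stained.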

[7] = Inhibition of LPS-induced NO production in mouse BV-2 cells incubated for 24 hrs by Griess reagent based assay; assay type: functional, cell-based; settings: BV-2, 24 h
In short: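 BV2 cells at 5×10^5 cells/mL, LPS 1 μg/mL plus compound at 2.5–40 μM final for 24 h. Supernatant nitrite measured with Griess reagent for 15 min at room temperature in the dark, 540 nm, against a NaNO2 standard curve; IC50 from three repeats.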

[8] = tested on: BV-2; assay: Antiinflammatory activity against LPS-induced mouse BV-2 cells assessed as increase in IL-10 production at 40 uM after 24 hrs by ELISA; assay type: functional, cell-based; in short: as §1
[9] = Cmax in Sprague-Dawley rat at 50 mg/kg, ip up to 24 hrs by LC-MS analysis; assay type: ADME, organism-based; set-up: route intraperitoneal, dose 50 mg/kg, time <=24; settings: in vivo
In short: (§3)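 Male Sprague-Dawley rats, six per group, single 50 mg/kg intraperitoneal dose; parameters derived by non-compartmental analysis using the linear trapezoidal method; mean ± SD, n = 6.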

[10] = Toxicity in LPS-induced hippocampal neuroinflammatory Kunming mouse model assessed as death at 50 mg/kg, ip administered bid for 6 days […]; assay type: organism-based; settings: in vivo, 144 h, time 6 day; in short: as §2
[11] = Tmax in Sprague-Dawley rat at 50 mg/kg, ip up to 24 hrs by LC-MS analysis; assay type: ADME, organism-based; settings: in vivo; in short: as §3
[12] = tested on: Mus musculus; assay: Antiinflammatory activity against LPS-induced hippocampal neuroinflammatory Kunming mouse model assessed as reduction in GFAP level in hippocampus at 50 mg/kg, ip administered bid for 6 days by Western blot analysis; assay type: functional, organism-based; settings: time 6.0 day
[13] = Toxicity in po dose Kunming mouse after 14 days; assay type: organism-based; settings: in vivo, time 14 day
In short: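 Acute toxicity followed OECD guidelines in ten mice (five male, five female). A single oral dose of 1000 mg/kg was given, with a vehicle control group. Behaviour was observed over 14 days. Mice were then sacrificed for gross and H&E histological examination of heart, liver, kidney and stomach.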

[14] = biological target: Prostaglandin G/H synthase 1 (Homo sapiens) (UniProt P23219); assay: Inhibition of human COX1 assessed as reduction in PGF2alpha formation using arachidonic acid as substrate incubated for 10 mins by ELISA
[15] = Antioxidant activity assessed as DPPH radical scavenging activity incubated for 30 mins; assay type: functional
In short: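 Compound in ethanol at 2.5–40 μM final, mixed 1:1 with 700 μmol/L ethanolic DPPH; 30 min in the dark at room temperature, absorbance at 515 nm. Serotonin used as standard; EC50 from three independent experiments.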

[16] = Toxicity in Kunming mouse assessed as changes in kidney at 1000 mg/kg, po after 14 days; assay type: organism-based; settings: in vivo, 336 h, time 14 day
In short: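 Mice, five male and five female, given a single oral dose of 1000 mg/kg and observed for behaviour for 14 days. Heart, liver, kidney and stomach then examined grossly and after H&E staining, compared with vehicle controls.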

[17] = tested on: Mus musculus; assay: Antiinflammatory activity against LPS-induced hippocampal neuroinflammatory Kunming mouse model assessed as reduction in GFAP level in hippocampus at 50 mg/kg, ip administered bid for 6 days by DAPI staining based microscopic method; assay type: functional, organism-based; settings: time 6.0 day

SMILES: O=C(NCCc1c[nH]c2ccc(O)cc12)c1ccccc1Nc1ccccc1
- Activity [1]: Active
- Activity [2]: Active
- IC50 [3]: 6.73 µM
- Activity [4]: inactive
- inhibition [5]: Dose-dependent effect
- Activity [6]: Non-Toxic
- IC50 [7]: 37.2 µM
- Activity [8]: Active
- Cmax [9]: 6080 ng/mL
- Activity [10]: Non-Toxic
- Tmax [11]: 55.2 min
- Activity [12]: Active
- LD50 at 336 h [13]: > 1000 mg/kg
- IC50 [14]: 0.38 µM
- EC50 [15]: 3.82 µM
- Activity [16]: Non-Toxic
- Activity [17]: Active

SMILES: Cc1ccc(C(=O)NCCc2c[nH]c3ccccc23)c(O)c1
- Activity [1]: Active
- Activity [2]: Active
- IC50 [3]: 7.48 µM
- Activity [4]: 100%
- inhibition [5]: Dose-dependent effect
- Activity [6]: Non-Toxic
- IC50 [7]: 4.94 µM
- Activity [8]: Active
- Cmax [9]: 2100 ng/mL
- Activity [10]: Non-Toxic
- Tmax [11]: 11.4 min
- Activity [12]: Active
- LD50 at 336 h [13]: > 1000 mg/kg
- IC50 [14]: 16.4 µM
- EC50 [15]: 25.2 µM
- Activity [16]: Non-Toxic
- Activity [17]: Active

Source: ChEMBL document CHEMBL4680229, “Design, synthesis and bioactivity study of N-salicyloyl tryptamine derivatives as multifunctional agents for the treatment of neuroinflammation” (Eur J Med Chem, 2020)
